In brackets after ≈: the same amount, converted by molar mass.

The test system of assay [1] is C. albicans YEM30. Kind of assay: G. mellonella-C. albicans infection model. The conditions noted are these: 2 μg/larva, 2 h after infection. It is filed as in vivo, Galleria mellonella. The method in brief: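 Larvae were infected with 10 μL YEM30 (2 × 10^5 CFU/mL) into the last right foreleg. After 2 h they were injected with 10 μL of test compound (2 μg/larva), fluconazole (2 μg/larva) or PBS, then kept at 37°C in the dark. Death was no response to slight contact; survival was scored daily for 5 days (log-rank test). For fungal burden (40 larvae/group), six larvae/day were homogenized in PBS, serially diluted and plated on YPD.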

Assay [2] relates to C. albicans YEM30. Kind of assay: Drug resistance development test. In kind it is cell-based, Candida albicans.
Assay [3] concerns C. albicans. In words: Determination of MIC by broth microdilution. It is filed as cell-based. The conditions noted are these: Candida albicans, read-out: MICs, strain YEM30, wild-type strain. In general terms: Dilution methods test growth across graded concentrations, often in twofold steps.
Assay [4] deals with C. albicans. The conditions noted are these: subinhibitory concentrations; cited from earlier work.

In the case of `OC(Cn1cncn1)(Cn1cncn1)c1ccc(F)cc1F` [FLC, Fluconazole], the “fungal burden vs control group” value with C. albicans YEM30 [1] is given as “greatly reduced the fungal burden”. Also, the “survival rate of infected larvae” value with C. albicans YEM30 [1] (5 days) was 73%. The MIC in the assay on C. albicans YEM30 [2] (Candida albicans, YEM30, read-out: MIC value after consecutive treatment) is 8 µg/mL (≈ 26.1 µM); in the assay on C. albicans [3], 1 µg/mL (≈ 3.27 µM). Further, the drug resistance development entry with C. albicans YEM30 [2] (YEM30, consecutive treatment with 1/2 MIC, up to 40 days) is given as “developed drug resistance after being treated with 1/2 MIC of FLC for 5 days”.
For the compound `C/C=C/CCCC/C=C/CCCCC(=O)O[C@@H]1[C@@H](O)[C@@]2(CCC(C)C(O)C(C)C/C=C/c3ccccc3)O[C@H](C(=O)O)[C@@](O)(C(=O)O)[C@]1(C(=O)O)O2` (stereo partly drawn) [zaragozic acid B], the “farnesol levels compared to untreated cells” value in the assay with C. albicans [4] is 8–10 folds.

Source of the values: article PMC10321171 (Virulence, 2023).
